Source: PubChem BioAssay
XBP1 UPR activ: activators of adaptive arm of unfolded protein response (XBP1). activation, % at 20 µM. 0.33% of 330,000 active. CHO-XBP1 luciferase reporter, IRE1-XBP1 UPR activation, luminescence; percent of tunicamycin response, DMSO as zero. AID 463104;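 active = versus positive control, 20 µM dose yields 30% or more activation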;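 also: 100% = tunicamycin at 10 µg/mL and 0% = DMSO only wells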
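Signal: luciferase luminescence; Assay system: CHO-XBP1 luciferase reporter cells; Amount: one thousand reporter cells per well; Dosing: 20 µM single concentration, DMSO 1%; Benchmarks: high control tunicamycin 10 µg/mL final, low control DMSO vehicle only; Schedule: 6 h compound exposure at 37 °C, 5% CO2; Evaluation: percent activation relative to tunicamycin reference.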
CSC inhib: blocks cancer stem cells | cancer stem cell-like cells viability, luminescence | inhibition, % at 7.5 µM | 1.1% of 300,000 active; in the data active = inhibition above about 75%; tested in HMLE shEcad cells
Beta apoptosis: blocks beta cell apoptosis | protection from apoptosis, % (concentration not given with the values) | AID 435005 | INS-1E cytokine-induced death, ATP luminescence, 48 h; percent of positive-control rescue, neutral wells zero | 0.8% of 300,000 active;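 active = Every replicate reaches about 75%, or at least half do and their mean reaches it too, limit read from the data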;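 also: 0% = cytokine-treated negative control wells and 100% = positive control rescue; higher means more ATP so stronger rescue from cytokine killing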
SKKanGAS inh: blocks kanamycin growth of S. pyogenes SKKanGAS strain. BacTiter-Glo, 6 h. inhibition, % at 7.5 µM. 1.3% of 300,000 active;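 active = mean replicate score, as percent of positive control median, at least 50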;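 also: strain carries kanamycin resistance gene driven by streptokinase promoter and grows in 40 µg/ml kanamycin; loss of luminescence reflects streptokinase promoter inhibition or plain growth inhibition; 0% = median of DMSO wells and 100% = positive control at its reference dose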
Mdm2-MdmX inh: human Mdm2/MdmX binding inhibition; SaOS-2 split-luciferase Mdm2/MdmX complementation, luminescence; inhibition, % at 8 µM; 3% of 330,000 active;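 active = inhibition of at least 50% at 8 µM in the primary screen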
Target sequence (O15151 whole entry, looked up): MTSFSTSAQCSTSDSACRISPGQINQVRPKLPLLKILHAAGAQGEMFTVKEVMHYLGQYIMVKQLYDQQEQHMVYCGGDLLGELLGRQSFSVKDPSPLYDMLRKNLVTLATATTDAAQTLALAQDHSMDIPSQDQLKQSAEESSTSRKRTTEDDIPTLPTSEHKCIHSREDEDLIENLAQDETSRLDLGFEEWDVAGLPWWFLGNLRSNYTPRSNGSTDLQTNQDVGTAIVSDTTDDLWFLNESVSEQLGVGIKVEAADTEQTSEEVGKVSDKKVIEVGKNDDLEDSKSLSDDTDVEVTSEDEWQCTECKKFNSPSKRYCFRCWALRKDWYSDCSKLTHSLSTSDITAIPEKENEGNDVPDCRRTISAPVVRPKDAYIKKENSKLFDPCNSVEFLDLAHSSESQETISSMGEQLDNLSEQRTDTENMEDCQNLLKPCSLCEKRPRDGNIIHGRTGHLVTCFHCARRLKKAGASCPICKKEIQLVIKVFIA
Target sequence (Q00987 whole entry, looked up): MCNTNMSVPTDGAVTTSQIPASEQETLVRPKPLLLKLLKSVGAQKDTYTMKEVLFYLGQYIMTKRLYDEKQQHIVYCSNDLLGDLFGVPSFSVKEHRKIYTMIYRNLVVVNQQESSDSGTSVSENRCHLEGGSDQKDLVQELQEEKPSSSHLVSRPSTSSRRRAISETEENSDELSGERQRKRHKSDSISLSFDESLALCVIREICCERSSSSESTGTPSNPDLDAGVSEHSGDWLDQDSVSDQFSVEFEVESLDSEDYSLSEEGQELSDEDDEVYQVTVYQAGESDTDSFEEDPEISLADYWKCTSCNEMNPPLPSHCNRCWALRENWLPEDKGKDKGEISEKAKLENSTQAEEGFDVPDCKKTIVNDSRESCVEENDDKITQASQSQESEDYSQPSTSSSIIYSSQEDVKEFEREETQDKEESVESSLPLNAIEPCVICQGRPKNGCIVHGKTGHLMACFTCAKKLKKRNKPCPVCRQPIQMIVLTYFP
UPR CHOP act: activators of apoptotic arm of unfolded protein response (CHOP); CHO-CHOP luciferase reporter, UPR activation, luminescence; percent of tunicamycin response over DMSO baseline; activation, % at 10 µM; 0.34% of 330,000 active; AID 449763;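 active = at 10 µM dose, activation of 40% or more, normalized to positive control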;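 also: 100% = tunicamycin at 10 µg/mL and 0% = DMSO alone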
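System: CHO-CHOP luciferase reporter cell line; amount: 500 cells/well; buffer or medium: F12 medium containing 10% fetal bovine serum; incubation: 6 h compound exposure at 37 °C after overnight seeding; measured by: luciferase luminescence after 10 min with Steady-Glo reagent; evaluation: % reporter activation, DMSO baseline versus tunicamycin full activation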
An asterisk follows results filed as active; ? = inconclusive; . = not tested or not shown. Sampled rows, rich in hits. Any-hit rate of the full collection: about 4.8%.

SMILES | XBP1 UPR activ | CSC inhib | Beta apoptosis | SKKanGAS inh | Mdm2-MdmX inh | UPR CHOP act
CCOC(=O)c1ccc(NC(=S)NCc2ccc(F)cc2)cc1 | 0 | -11 | -6 | -5 | -7 | 0
COc1ccc(CCNC(=O)CCS(=O)(=O)c2ccc3c(c2)NC(=O)CO3)cc1OC | -7 | -5 | 1 | -1 | 14 | 0
O=C(Nc1nc2ccccc2n1CCN1CCOCC1)c1ccc(COc2ccccc2Br)o1 | 7 | 28 | 16 | 50* | 47 | 0
Cc1cc(C(=O)N/N=C/c2cc(Br)ccc2OC(=O)c2ccc(Br)cc2)n[nH]1 | 8 | -22 | 91* | 9 | 45 | 4
CCOc1ccc(CCNC(=O)c2cc(=O)[nH]c3ccc(S(=O)(=O)N(CC)CC)cc23)cc1OCC | -3 | -3 | 1 | -7 | 10 | 3
CCn1c(SCC(=O)N2CCOCC2)nc2c([nH]c3ccccc32)c1=O | -2 | -15 | -6 | -1 | 19 | 3
COc1cc(OC)cc(C(=O)Nc2ccc(Nc3ccccc3)cc2)c1 | -4 | 88* | 21 | 22 | -3 | 4
CCN1/C(=C\c2ccc3cc(C)ccc3[n+]2CC)Sc2cc(C)c(C)cc21 | . | . | . | 71* | . | .
CC(C)COC(=O)c1ccc2c(c1O)C(=O)c1ccccc1C2=O | -1 | 21 | 85* | 90* | -30 | 1
C=CCn1c(CNC(=O)c2ccccc2F)nnc1SCC(=O)N1CCOCC1 | -4 | 12 | 2 | 13 | -5 | -1
O=C(NNC(=O)c1cccnc1SCc1cccc([N+](=O)[O-])c1)c1ccc(F)cc1 | 0 | -11 | ? | -4 | 14 | 2
O=C(N/N=C/c1ccc(-c2ccc(Cl)c(C(=O)O)c2)o1)c1cc2c(ccc3ccccc32)o1 | -2 | 2 | -7 | 61* | 13 | 2
Clc1ccc(Sc2oc(/C=N/n3cnnc3)cc2Br)cc1 | -2 | -12 | -12 | . | 2 | -1
O=C(Cn1c(-c2ccccc2)c[n+]2ccsc12)c1ccc([N+](=O)[O-])cc1 | 5 | 22 | 94* | 6 | -15 | 2
CC(C)(C)N1CC23C=CC(C[C@@H]2C1=O)O3 (stereo not given in full) | 2 | -17 | -1 | 2 | -30 | -2
Cc1ccc(CNC(=O)Nc2ccccc2)n1C | 5 | -12 | -5 | 4 | -11 | 4
O=C1CC(N(CCc2ccccc2)C(=S)Nc2cc(Cl)ccc2Cl)C(=O)N1c1c(Cl)cccc1Cl (stereo not given) | -4 | 107* | 30 | 29 | 31 | 4
Cc1ccc(S(=O)(=O)NNC(=O)c2ccoc2C)cc1 | 1 | -2 | -9 | -2 | 14 | -2
COc1ccc(C(=O)Cn2nc(CNc3ccc(Br)cc3)[n+]3c2CCCCC3)cc1 | -2 | 13 | 11 | 7 | 26 | -3
O=C(NC(=S)Nc1cccc(Cl)c1N1CCCCC1)c1ccco1 | 2 | 77* | 8 | 36 | 13 | -1
O=C(c1cc(-c2cccc(Cl)c2)nc2ccccc12)N1CCN(c2ccccn2)CC1 | -2 | 36 | 96* | 17 | 27 | 1
CCc1cc2ccc(C)cc2nc1SCC(=O)c1ccc(NC(C)=O)cc1 | 1 | 87* | 7 | 2 | 7 | -1
COc1ccc(/C=N/Nc2nc(Nc3ccccc3)nc(N3CCCC3)n2)cc1 | 1 | 0 | . | 56* | -11 | 2
Cc1ccc(NC(=O)c2ccc(=O)n(CC(=O)Nc3ccccc3)n2)cc1 | -5 | -6 | 2 | 1 | -3 | 2
CC(C)C[C@H](NC(=O)N1CC(=O)Nc2ccccc21)C(=O)N[C@H](C(=O)O)c1ccccc1 | . | -10 | 2 | 63* | . | .
SMILES | XBP1 UPR activ | CSC inhib | Beta apoptosis | SKKanGAS inh | Mdm2-MdmX inh | UPR CHOP act
Cc1ccc2nc(N/N=C/c3ccccc3F)nc(-c3ccccc3)c2c1 | 1 | 2 | 16 | 106* | 21 | 4
COc1ccc(C(=O)Nc2cc(C)on2)cc1 | -4 | . | -1 | -14 | -28 | 2
Cc1oc2cc(Br)c(O)c(Br)c2c1-c1ccccc1 | . | 3 | 1 | 83* | . | .
CCNC(=S)N1CCN(c2ccc([N+](=O)[O-])cc2)CC1 | -3 | 2 | . | -12 | 3 | -3
COc1cc(OC)cc(C(=O)Nc2cccc(-c3ccc(N4CCOCC4)nn3)c2)c1 | 1 | . | 9 | 55* | 40 | 6
Cc1ccc(S(=O)(=O)N2CCN(C(=O)COC(=O)c3ccc([N+](=O)[O-])o3)CC2)c(C)c1 | 9 | . | -5 | . | 33 | 9
Cc1cc(C)c2c(n1)sc1c(O)cc(=O)[nH]c12 | -2 | 3 | . | 5 | 16 | 1
O=C1C[C@@H]2c3c(cccc3CN1Cc1ccc(F)cc1)C[C@@H](O)[C@H]2O | -2 | 4 | -1 | . | 5 | 0
O=C(Nc1nnc(-c2ccco2)o1)c1cccc(Cl)c1 | 0 | 19 | -4 | 88* | 28 | 1
CCOc1ccc(-c2cc(C(=O)OC)nc3c2c(=O)n(C)c(=O)n3C)cc1 | -2 | 6 | -2 | 93* | 46 | 0
COc1ccc(CCNc2ncnc3c2c(C)c(C)n3CCO)cc1OC | 2 | -4 | 8 | -5 | -13 | 1
NNC(=O)c1ccc(CSc2cccc3cccnc23)cc1 | -2 | -6 | 2 | -4 | 0 | 4
O=C(NC1CCCCC1)NC1C2CC3CC(C2)CC1C3 (stereo not given) | -1 | 1 | 1 | 54* | -8 | 1
CCc1cccc(NC(=O)C2CCCN2C(=O)Nc2ccc(C)cc2)c1 (stereo not given) | 2 | -5 | -6 | -3 | 13 | 1
Cc1sc2nc(CN(C(=O)c3cccs3)C3CCCC3)[nH]c(=O)c2c1C | -2 | 14 | 2 | 11 | 3 | -2
COc1ccc(/C=N/NC(=O)C2C(C=C(Cl)Cl)C2(C)C)c(OC)c1 (stereo not given) | -3 | -10 | -7 | 3 | -17 | -1
Cc1ccc(S(=O)(=O)NCCC(=O)OCC(=O)N(Cc2ccccc2)C(C)(C)C)cc1 | -4 | . | -3 | -7 | 9 | 1
CC(=O)Nc1ccc(NC(=O)COC(=O)C2CCCCC2)cc1 | 4 | -17 | 1 | . | -10 | 1
CN(C)C(=O)CSc1nnc2sc3ccccc3n12 | -3 | -1 | -1 | -3 | 0 | 0
COc1ccc(-n2c(=O)c3c4c(sc3n3c(=S)[nH]nc23)CCC4)cc1 | 0 | -1 | 5 | 65* | 14 | 1
CCc1c(C2(O)CCCCC2)[nH]c2cc(C(F)(F)F)ccc12 | 2 | 130* | 109* | 34 | 45 | 0
